Experimental data of several laboratories.
Each line is one published result; the experiments were not run side by side.
Target: Aurora kinase B (AURKB, Homo sapiens, UniProt Q96GD4)

The remaining signal of `Cc1ccc(NC(=O)c2ccc(C)c(C(F)(F)F)c2)cc1C#Cc1nn(C2CCC(O)CC2)c2ncnc(N)c12` (centres unmarked) is reported as 475% (cell-free assay, inhibitor; 10 µM).
`Brc1cnc(Nc2cccc(CN3CCOCC3)c2)nc1NCCc1c[nH]cn1` gave a remaining activity of 1% (enzyme activity, inhibitor, radiometric; 1 µM).
`CC(=O)C1=C(C)N(c2cccc(C(F)(F)F)c2)C(=O)N[C@@H]1c1ccc(C#N)nc1` has a remaining binding of 100% (cell-free assay, competition with immobilised ligand; 1 µM).
`CCN(CC)CCNC(=O)c1c(C)[nH]c(/C=C2\C(=O)Nc3ccc(F)cc32)c1C` has a remaining signal of 48.7% (cell-free assay; 0.5 µM).
For `Cc1nc(N2CC[C@@H](O)C2)ncc1-c1cc(C(F)(F)F)cc2[nH]ncc12`, the remaining binding was 100% (cell-free assay, competition with immobilised ligand; 1 µM).
With `Cc1nn(CC(F)(F)F)cc1Nc1ncc(C2CC2)c(NCCc2c[nH]cn2)n1` the remaining activity was 82% (enzyme activity, inhibitor, radiometric; 1 µM).
The activity vs control of `Cc1ccc(C(=O)NCc2ccsc2)cc1C#Cc1cn(C(C)C)c2ncnc(N)c12` is reported as 40% (enzyme activity, inhibitor; 1 µM).
The remaining activity of `Cc1nn(CC(F)(F)F)cc1Nc1ncc(Br)c(NCCc2cnc[nH]2)n1` is reported as 22% (enzyme activity, inhibitor, radiometric; 1 µM).
For `N#CCCc1ccc2c(c1)-c1[nH]c3ccc([N+](=O)[O-])cc3c1CC(=O)N2`, the remaining signal was 80% (cell-free assay; 0.5 µM).
With `CCC(=O)N[C@@H]1CC[C@H](C(=O)N(C)c2ccc(-c3nc4ccccc4o3)cc2)C1` the remaining binding was 96% (cell-free assay, competition with immobilised ligand; 1 µM).
The inhibition of `O=C(CSc1nc2nccnc2c(=O)n1CCc1ccccc1)Nc1nccs1` is reported as 6% (enzyme activity, inhibitor; 10 µM).
With `CO[C@@H](C)c1c(Nc2ccc([C@@H](N(C)C(=O)C3CCS(=O)(=O)CC3)C(F)(F)F)cc2)cnc2cc(Cl)nn12` the remaining binding was 74% (cell-free assay, competition with immobilised ligand; 1 µM).
`CC/C(=N\NC(=O)NCc1cccc(O)c1)c1ccc(O)c(C)c1O` has an inhibition of 2.9% (enzyme activity, inhibitor; 0.1 µM).
The inhibition of `CN(C)C1CCN(CC#Cc2nn(C3CCCC3)c3nc(NCc4ccccc4)ncc23)C1` (centres unmarked) is reported as 21% (enzyme activity, inhibitor, FRET; 1 µM).
`Cc1c[nH]c2nccc(Oc3c(F)cc(Nc4cc(Cl)nc(N)n4)cc3F)c12` has a remaining binding of 82% (cell-free assay, competition with immobilised ligand; 0.1 µM).
`C=CC(=O)Nc1cc(Nc2nccc(Nc3cc(Cl)c(F)cc3C(C)(C)O)n2)c(OC)cc1N1CC[C@@H](N(C)C)C1` has an inhibition of 10% (enzyme activity, inhibitor; 1 µM).
`Cc1cc(NC(=O)c2cccc3cc(-c4cccc5[nH]nc(N)c45)ccc23)ccc1F` gave an activity vs control of 12% (enzyme activity, inhibitor; 0.1 µM).
The remaining binding of `CN(C)CC#Cc1ccc(OCCCc2sc(N3CCc4cccc(C(=O)Nc5nc6ccccc6s5)c4C3)nc2C(=O)O)c(F)c1` is reported as 79% (cell-free assay, competition with immobilised ligand; 1 µM).
`O=C(Nc1cccc(Nc2ncc(Br)c(NCCc3cnc[nH]3)n2)c1)N1CCCC1` gave a remaining activity of 2% (enzyme activity, inhibitor, radiometric; 1 µM).
`CN(C)S(=O)(=O)c1ccc2c(c1)/C(=C/c1cc3c([nH]1)CCCC3)C(=O)N2` has a remaining signal of 11% (cell-free assay; 0.5 µM).
